A selection: hits, their analogues and other compounds. The true share with any hit is near 3.7%.
MC4R ag barr: agonists of human melanocortin 4 receptor (MC4R) beta-arrestin; P32245; AID 540308; 360,000 tested, 0.98% active; U2OS MC4R beta-arrestin complementation, luminescence; percent of melanotan II response, DMSO zero; activation, % at 8.9 µM;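 active means activation above a per-plate cutoff, the mean activation of sample wells on that plate plus 3 SD, cut at about 8% in these data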
Target sequence (P32245 whole entry, looked up): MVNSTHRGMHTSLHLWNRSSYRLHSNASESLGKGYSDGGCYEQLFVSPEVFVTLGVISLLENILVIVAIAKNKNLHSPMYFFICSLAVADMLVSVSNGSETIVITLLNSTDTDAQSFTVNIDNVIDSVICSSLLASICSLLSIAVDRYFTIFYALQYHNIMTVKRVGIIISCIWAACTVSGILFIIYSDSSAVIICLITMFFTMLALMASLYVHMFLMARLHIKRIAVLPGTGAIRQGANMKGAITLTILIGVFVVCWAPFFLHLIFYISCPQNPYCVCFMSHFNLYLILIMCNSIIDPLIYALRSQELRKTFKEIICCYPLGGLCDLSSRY
MC4R antag cAMP: human MC4R antagonism in cAMP assay; P32245; MC4R-expressing cells, MTII-stimulated cAMP, LANCE TR-FRET; inhibition, % at 6.5 µM; 360,000 tested, 0.48% active; AID 540295;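 active means inhibition above its plate's cutoff, the mean of tested wells on that plate plus 3 SD, cut at about 29% in these data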
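Material: human MC4R-expressing U2OS cells. Probe or stimulus: Melanotan II challenge. Dosing: 6.5 µM single dose. Times: 30-min compound, 1-h challenge, 1-h detection, room temperature. Technique: TR-FRET with Eu-cAMP and labeled anti-cAMP, 671 nm. Replication: singlicate.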
EBI2 antag: EBI2 (human) antagonism | 360,000 tested, 0.81% active | inhibition, % at 5 µM | EBI2 beta-arrestin recruitment, luminescence, 7a,25-OHC stimulated | P32249; in the data active means inhibition above about 38%;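 further: enzyme fragment complementation signal reports receptor beta-arrestin coupling in cells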
Myeloid diff 2: myeloid differentiation induction; calls only at 10 µM; ER-HoxA9 myeloid progenitors, lysozyme-GFP differentiation, flow cytometry; 360,000 tested, 1% active; AID 624256;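 active means normalized GFP-positive differentiation at or above the plate's own cutoff, the solvent-only control mean plus 3 SD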;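 further: cells exposed to compound for four days before flow analysis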
Granule exo inh: lytic granule exocytosis inhibition; TALL-104 LAMP-1 surface exposure, flow cytometry; cells stimulated with thapsigargin and PMA; inhibition, % at 10 µM; 360,000 tested, 0.66% active;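 active means inhibition above about 55%, limit read from the data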
MC4R barr conf: human MC4R beta-arrestin agonism confirmation; 2,400 tested, 31% active; U2OS MC4R beta-arrestin recruitment, luminescence; scaled DMSO 0%, Melanotan II 100%; activation, % at 8.9 µM; shares compounds with MC4R ag barr;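 active means mean activation across replicates above the hit cutoff set in the earlier primary screen, cut at about 8% in these data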
MOR-DOR barr ag: OPRM1-OPRD1 heterodimer agonism counter-screen; AID 602194; activation, % at 9.2 µM; shares compounds with MC4R ag barr; 2,400 tested, 5.8% active; U2OS PathHunter beta-arrestin, beta-gal luminescence; percent of deltorphin B response, DMSO zero;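 active means mean activation across replicates exceeds the hit threshold derived in the earlier primary screen, cut at about 18% in these data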
Numbers stand for hits; n = inactive; u = inconclusive; x = no result shown; + = active, no number.

SMILES	MC4R ag barr	MC4R antag cAMP	EBI2 antag	Myeloid diff 2	Granule exo inh	MC4R barr conf	MOR-DOR barr ag
Cc1nc(Sc2ccccc2)c(C#N)c(C)c1[N+](=O)[O-]	n	n	n	n	n	x	x
C=CCc1ccc(OCC(O)CN2CCN(c3ccccc3OC)CC2)c(OC)c1 (centres undefined)	n	n	n	n	n	x	x
Cc1cccc2cc(COC(=O)c3cccs3)c(=O)[nH]c12	22.6	n	n	n	n	n	n
CN1C(=S)N(c2ccccc2)C(=O)/C1=C/c1cccs1	17	n	n	n	n	n	n
Cc1cc(OC(C)C(=O)NCc2ccccn2)c2c(C)c(Cc3ccccc3)c(=O)oc2c1 (centres undefined)	10.6	n	n	n	n	n	n
CC(C)(C)c1ccc(OCc2ccc(C(=O)NCc3cccnc3)o2)cc1	n	n	n	n	n	x	x
N#C/C(=C\c1ccc(-c2nc3ccccc3s2)o1)C(N)=O	20.9	n	n	n	n	n	n
Oc1ccc(C(=S)N2CCN(c3cccc(Cl)c3)CC2)cc1	9.8	n	n	n	n	n	n
CCN(CC)c1ccc(C=NCCNS(=O)(=O)c2ccc(C)cc2)cc1	n	n	n	n	n	x	x
CCOc1cc(/C=N/N=C(\N)c2nonc2N)cc(Br)c1OCc1cccc2ccccc12	30.7	n	n	n	n	10.8	n
COc1cccc(CNC(=O)CSc2ccc(-c3cccs3)nn2)c1	n	n	n	n	n	x	x
CN1CCN(c2ccc(CNS(=O)(=O)c3ccsc3)cc2)CC1	n	n	n	n	n	x	x
COc1cccc(-c2cnc3c(NC=O)cc(-c4ccc(O)c(OC)c4)cn23)c1	30	n	n	n	n	30	n
N#C/C(=C/c1ccc(N2CCCCC2)o1)C(=O)Nc1ccc(Cl)cc1	10.5	n	n	+	n	n	n
CCC1CN(C(=O)Nc2ccc(C)cc2)c2cc(C)ccc2O1 (centres undefined)	11	n	n	n	n	n	n
O=C(CCCCCn1c(=S)[nH]c2ccc(N3CCOCC3)cc2c1=O)NCc1ccc(Cl)cc1	10	n	n	n	n	n	n
O=C(Cc1ccccc1)Nc1ccnn1C1CCN(Cc2nccs2)CC1	n	n	n	n	n	x	x
COc1ccc(/C=C/C(=O)NCCCN2CCCC2)cc1	n	n	n	n	n	x	x
Cc1cccc(NC(=O)c2oc(=O)c3ccccc3c2-c2ccccc2)c1C	11.1	n	n	n	n	n	n
Cc1cc(C(=O)N/N=C/c2cc(Br)ccc2OC(=O)c2ccccc2)n[nH]1	17	n	n	u	n	n	n
CCOC(=O)C1=C(C)N(C)C(=S)NC1c1c(OCC)ccc2ccccc12 (centres undefined)	21	n	n	n	n	n	n
Cc1c(NC(=O)COC(=O)c2cc(-c3ccc(-c4ccccc4)cc3)nc3ccccc23)c(=O)n(-c2ccccc2)n1C	18	n	n	+	n	n	n
Oc1ccc(-c2csc(Nc3ccc4c(c3)OCO4)n2)c(O)c1	n	n	n	n	n	x	x
Nc1cc(S(=O)(=O)Nc2ccccc2Cl)ccc1N1CCCCC1	n	n	n	n	n	x	x
CC(=O)OC1C(=O)N(Cc2ccccc2)C1c1ccc(C)cc1 (centres undefined)	n	n	n	n	n	x	x
SMILES	MC4R ag barr	MC4R antag cAMP	EBI2 antag	Myeloid diff 2	Granule exo inh	MC4R barr conf	MOR-DOR barr ag
COc1ccc2nc(NC(=O)c3ccc(-n4nc(C)cc4C)cc3)sc2c1	19.9	n	n	n	n	n	n
CC(C)(C)NC(=O)C1C(c2ccc(C(F)(F)F)cc2)=Nc2ccccc2N1C(=O)c1cccc2ccccc12 (centres undefined)	x	x	n	n	n	x	x
COc1cc(-c2cnc3c(NC=O)cc(-c4cccc(C(F)(F)F)c4)cn23)cc(OC)c1OC	18	n	n	x	n	n	n
Cc1ccc(C2=NN(C(=O)c3cccs3)C(c3ccccc3O)C2)cc1 (centres undefined)	18	n	n	n	n	30	n
CC1=NN(c2ccc(C)cc2C)C(=O)C1C(c1ccccc1O)C1C(=O)N(c2ccc(C)cc2C)N=C1C (centres undefined)	n	n	n	n	n	x	x
Oc1ccccc1-c1nc(NCc2ccccc2)c2ccccc2n1	12	n	n	n	n	n	n
Clc1ccc(Cl)c(OCCCCNCc2ccccc2)c1	10	n	n	n	n	16	n
COc1cccc(-c2cc(NC=O)c3ncc(-c4cc(OC)c(OC)c(OC)c4)n3c2)c1	28	n	n	u	n	n	n
CS(=O)(=O)N1CCN(c2ccc(NC(=O)c3ccc(-c4ccc(Cl)cc4)o3)cc2)CC1	12.0	n	n	n	n	n	n
Cc1cc(NC(=O)c2cc(-c3cccc(Cl)c3)on2)no1	n	n	n	n	n	x	x
COCCNC(=S)N/N=C/c1ccc(-c2ccc([N+](=O)[O-])cc2)o1	11	n	n	n	n	n	n
COc1ccc(C(=O)COC(=O)c2ccc(-n3cnnn3)cc2)c(OC)c1	13.5	n	n	x	n	n	n
O=C(Nc1ccc(S(=O)(=O)Nc2ncccn2)cc1)c1ccccc1Br	n	n	n	n	n	x	x
O=C(CCCCCn1c(=S)[nH]c2ccc(N3CCOCC3)cc2c1=O)NCc1ccccc1Cl	n	n	n	n	n	x	x
O=c1[nH]c2ccccc2n1Cc1ccc(Cl)cc1	n	n	n	n	n	x	x
CC1=CC(C)[C@H](/C=N/n2c(=O)[nH]c3c([nH]c4ccc(C)cc43)c2=O)C(C)C1 (some centres undefined)	n	n	n	n	n	x	x
CCCCCCN1CCN(C2CN(C3CCCCC3)S(=O)(=O)C2)CC1 (centres undefined)	x	x	n	n	n	x	x
Cc1cccc(-n2nnnc2SCC(=O)c2cc(C)n(Cc3ccco3)c2C)c1	27	n	n	n	n	16	n
Cc1nc2ccccc2n1S(=O)(=O)c1cc(C(=O)O)ccc1Cl	n	n	n	n	n	x	x
COc1cccc(C(=O)NC2CC3CCCC(C2)N3CC(=O)Nc2ccccc2C(F)(F)F)c1 (centres undefined)	n	n	n	n	n	x	x
O=C(Nc1ccc(C(O)(C(F)(F)F)C(F)(F)F)cc1)c1ccc(Cl)c([N+](=O)[O-])c1	14	n	n	n	64	15	n
CCCCc1nc2sc3c(SCC(=O)NCc4ccco4)ncnc3c2c2c1CCC2	14	n	n	n	n	n	n
COc1ccc2nc(NC(=O)c3ccc4ncsc4c3)sc2c1	n	n	n	n	n	x	x
COc1ccc(N2CCN(c3ccc(NC(=O)C4CCCCC4)cc3C#N)CC2)cc1	n	n	n	n	n	x	x

Screening data (PubChem BioAssay)
